In ChEMBL document CHEMBL3399918, “In vitro radical scavenging and cytotoxic activities of novel hybrid selenocarbamates” (Bioorg Med Chem, 2015):
Activity calls are given as the source filed them. The rule behind the calls is not given here.

Assays:
[1] = test system: MCF7; experiment: Cytotoxicity against human MCF7 cells after 72 hrs by MTT assay; type: functional; conditions: MCF7, 72 h; for CC50: read-out: LC50 (the source's name)
Summary of the method: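 MCF-7 cells grown in EMEM with 10% foetal calf serum, 2 mM L-glutamine, 100 units/mL penicillin, 100 µg/mL streptomycin. Exposed to five concentrations between 0.01 and 100 μM for 72 h, 37 °C, humidified 5% CO2; MTT read-out. GI50, TGI, LC50 relative to untreated controls; ≥3 independent experiments in quadruplicate.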

[2] = test system: HT-29; experiment: Cytotoxicity against human HT-29 cells after 72 hrs by MTT assay; type: functional; conditions: HT-29, 72 h
Summary of the method: (§1)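 CCRF-CEM, HT-29, PC-3 and HTB-54 cells grown in RPMI 1640 with 10% foetal calf serum, 2 mM L-glutamine, penicillin/streptomycin, 10 mM HEPES (pH 7.4). Five concentrations, 0.01–100 μM, 72 h at 37 °C, 5% CO2; MTT read-out. GI50, TGI and LC50 versus untreated controls; at least 3 independent experiments in quadruplicate.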

[3] = test system: CCRF-CEM; experiment: Cytotoxicity against human CCRF-CEM cells after 72 hrs by MTT assay; type: functional; summary of the method: as §1
[4] = Cytotoxicity against human PC3 cells after 72 hrs by MTT assay; type: functional; conditions: PC-3, 72 h; summary of the method: as §1
[5] = Cytotoxicity against human HTB-54 cells after 72 hrs by MTT assay; type: functional; conditions: HTB-54, 72 h; for CC50: read-out: LC50 (the source's name); summary of the method: as §1
[6] = Cytotoxicity against human 184B5 cells after 72 hrs by MTT assay; type: cell-based; conditions: for GI50 at 72 h: 184B5 cells; for LC50 / TGI: 184b5, 72 h
Summary of the method: (§2)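 Non-malignant lines: 184B5 (normal breast) in Hams F-12/DMEM (50:50) with published supplements; BEAS-2B (bronchial epithelium) in Hams F-12/DMEM (50:50) with 10% foetal calf serum, 2 mM L-glutamine, penicillin/streptomycin. Compounds at five concentrations, 0.01–100 μM, 72 h, 37 °C, 5% CO2; MTT read-out. GI50, TGI, LC50 relative to untreated controls; ≥3 independent experiments in quadruplicate.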

[7] = Cytotoxicity against human BEAS2B cells after 72 hrs by MTT assay; type: cell-based, BEAS-2B; conditions: for GI50 at 72 h: BEAS2B cells; for LC50 / TGI: beas-2b, 72 h; summary of the method: as §2
[8] = Antioxidant activity assessed as DPPH radical scavenging activity at 0.5 mg/ml after 180 mins; type: physicochemical; conditions: 3 h
Summary of the method: (§3)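 Compounds in absolute ethanol, serially diluted from 1 mg/mL, mixed 1:1 with […] in ethanol. Final range 0.016–0.5 mg/mL, 6 concentrations. Incubated at 37 °C in the dark, with decolourisation followed at 517 nm at several time intervals. % scavenged = (A vehicle control − A sample)/A control × 100. Quadruplicate; mean ± SD.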

[9] = Antioxidant activity assessed as ABTS radical scavenging activity at 0.1 mg/ml after 6 mins; type: physicochemical; conditions: 0.1 h
Summary of the method: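 Diluted with 50% ethanol to A741 0.700 ± 0.02. A741 decrease read after 6 min against a 50% ethanol blank. % scavenged relative to a vehicle-plus-radical control. Quadruplicate.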

[10] = Antioxidant activity assessed as ABTS radical scavenging activity by measuring Trolox equivalent antioxidant capacity after 6 mins; type: physicochemical; conditions: 0.1 h
Summary of the method: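 ABTS dissolved in deionized water at 1 mg/mL, oxidised to radical cation with potassium persulfate (2.45 mM final), kept overnight at room temperature in dark, then diluted with 50% ethanol to A741 = 0.700 ± 0.02. Compound (1 mg/mL ethanol stock) added 1:10 (0.1 mg/mL); A741 decrease read after 6 min against 50% ethanol blank. Trolox positive control; quadruplicate; TEAC from calibration curve.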

[11] = Antioxidant activity assessed as DPPH radical scavenging activity at 0.25 mg/ml; type: physicochemical; conditions: TDE = time-dependent effect; summary of the method: as §3
[12] = Glutathione peroxidase-like activity assessed as reduction in H2O2 reduction by tiophenol based UV absorption spectrometry
Summary of the method: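 Iwaoka–Tomoda thiophenol method. Compound in ethanol at 0.1 mg/mL, mixed in equal volumes with 2 mM PhSH in ethanol and 5 mM H2O2 in ethanol (stock concentrations). Data collected every 5 s. Negative control contained compound, vehicle and PhSH without H2O2. Triplicate; mean ± SD.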

[13] = Glutathione peroxidase-like activity assessed as reduction in H2O2 reduction at 0.033 mg/ml by tiophenol based UV absorption spectrometry
Summary of the method: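 Iwaoka–Tomoda method: compound in ethanol (0.1 mg/mL stock) mixed in equal volumes with 2 mM PhSH and 5 mM H2O2 (both ethanol stocks), thiophenol-driven catalytic H2O2 reduction. Data collected every 5 s. Negative control without H2O2 (compound, vehicle, PhSH). Triplicate.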

Compound: N#C[Se]c1ccc(NC(=O)Oc2ccccc2)cc1
- GI50 [1]: 4 µM
- TGI [1]: 35.9 µM
- CC50 [1]: 67.8 µM
- GI50 [2]: 11.7 µM
- LC50 [2]: 71.7 µM
- TGI [2]: 41.7 µM
- GI50 [3]: 22.9 µM
- LC50 [3]: 73.2 µM
- TGI [3]: 48 µM
- GI50 [4]: 9.1 µM
- LC50 (concentration causing 50% net cell kill) [4]: 68 µM
- TGI [4]: 37.5 µM
- GI50 [5]: 26.2 µM
- TGI [5]: 50.2 µM
- CC50 [5]: 74.4 µM
- GI50 at 72 h [6]: 0.4 µM
- LC50 [6]: 61.2 µM
- TGI [6]: 22.7 µM
- GI50 at 72 h [7]: 8.9 µM
- LC50 [7]: 69.3 µM
- TGI [7]: 38.2 µM
- inhibition (INH) [8]: 19.3%
- inhibition (INH) [9]: > 25%
- Activity [10]: 29 µg/µL

Compound: CCOC(=O)Nc1ccc([Se][Se]c2ccc(NC(=O)OCC)cc2)cc1
- GI50 [1]: 9.9 µM
- TGI [1]: 39 µM
- CC50 [1]: 68.3 µM
- GI50 [2]: 26 µM
- LC50 [2]: 76.1 µM
- TGI [2]: 51.1 µM
- GI50 [3]: 24.6 µM
- LC50 [3]: 74.3 µM
- TGI [3]: 49.5 µM
- GI50 [4]: 28.8 µM
- LC50 (concentration causing 50% net cell kill) [4]: 75.7 µM
- TGI [4]: 52.2 µM
- GI50 [5]: 31.2 µM
- TGI [5]: 56.6 µM
- CC50 [5]: 82 µM
- GI50 at 72 h [6]: 5.7 µM
- LC50 [6]: 58.7 µM
- TGI [6]: 16.7 µM
- GI50 at 72 h [7]: 16.1 µM
- LC50 [7]: 71.9 µM
- TGI [7]: 44 µM
- inhibition (INH) [8]: 37%
- inhibition (INH) [9]: 21.3%
- Activity [10]: 13.6 µg/µL

Compound: CCCCOC(=O)Nc1ccc([Se][Se]c2ccc(NC(=O)OCCCC)cc2)cc1
- GI50 [1]: 17.3 µM
- TGI [1]: 46.3 µM
- CC50 [1]: 75.2 µM
- GI50 [2]: 27.6 µM
- LC50 [2]: 82.4 µM
- TGI [2]: 55 µM
- GI50 [3]: 16.7 µM
- LC50 [3]: 72.3 µM
- TGI [3]: 44.5 µM
- GI50 [4]: 28.6 µM
- LC50 (concentration causing 50% net cell kill) [4]: 76.4 µM
- TGI [4]: 52.5 µM
- GI50 [5]: 35.2 µM
- TGI [5]: 57.3 µM
- CC50 [5]: 79.4 µM
- GI50 at 72 h [6]: 7.2 µM
- LC50 [6]: 63.1 µM
- TGI [6]: 26 µM
- GI50 at 72 h [7]: 24.2 µM
- LC50 [7]: 75 µM
- TGI [7]: 49.6 µM
- inhibition (INH) [8]: 36.1%
- inhibition (INH) [9]: 7.3%
- Activity [10]: 2.67 µg/µL

Compound: CCCCOC(=O)Nc1ccc([Se]C#N)cc1
- GI50 [1]: 6.6 µM
- TGI [1]: 20.2 µM
- CC50 [1]: 59.7 µM
- GI50 [2]: 8.1 µM
- LC50 [2]: 63.7 µM
- TGI [2]: 31.3 µM
- GI50 [3]: 6.5 µM
- LC50 [3]: 63.5 µM
- TGI [3]: 27.9 µM
- GI50 [4]: 12.4 µM
- LC50 (concentration causing 50% net cell kill) [4]: 69.3 µM
- TGI [4]: 40.8 µM
- GI50 [5]: 17.2 µM
- TGI [5]: 43.4 µM
- CC50 [5]: 69.5 µM
- GI50 at 72 h [6]: 5.3 µM
- LC50 [6]: 56.8 µM
- TGI [6]: 14.5 µM
- GI50 at 72 h [7]: 5 µM
- LC50 [7]: 54.5 µM
- TGI [7]: 12.2 µM
- inhibition (INH) [8]: 6.6%
- inhibition (INH) [9]: 12.6%
- Activity [10]: 6.77 µg/µL

Compound: C=CCOC(=O)Nc1ccc([Se][Se]c2ccc(NC(=O)OCC=C)cc2)cc1
- GI50 [1]: 20.8 µM
- TGI [1]: 47.2 µM
- CC50 [1]: 73.6 µM
- GI50 [2]: 25.9 µM
- LC50 [2]: 79.5 µM
- TGI [2]: 52.7 µM
- GI50 [3]: 4.6 µM
- LC50 [3]: 46.9 µM
- TGI [3]: 8.7 µM
- GI50 [4]: 25 µM
- LC50 (concentration causing 50% net cell kill) [4]: 74.7 µM
- TGI [4]: 49.9 µM
- GI50 [5]: 29.8 µM
- TGI [5]: 56.6 µM
- CC50 [5]: 83.3 µM
- GI50 at 72 h [6]: 6.4 µM
- LC50 [6]: 60.4 µM
- TGI [6]: 21.5 µM
- GI50 at 72 h [7]: 14.3 µM
- LC50 [7]: 71.4 µM
- TGI [7]: 42.9 µM
- inhibition (INH) [8]: 30%
- inhibition (INH) [9]: 10.9%
- Activity [10]: 5.5 µg/µL

Compound: CC(C)COC(=O)Nc1ccc([Se][Se]c2ccc(NC(=O)OCC(C)C)cc2)cc1
- GI50 [1]: 19 µM
- TGI [1]: 49.7 µM
- CC50 [1]: 80.5 µM
- GI50 [2]: 19.9 µM
- LC50 [2]: 77.4 µM
- TGI [2]: 48.6 µM
- GI50 [3]: 9.8 µM
- LC50 [3]: 70.2 µM
- TGI [3]: 39.8 µM
- GI50 [4]: 24.2 µM
- LC50 (concentration causing 50% net cell kill) [4]: 73.7 µM
- TGI [4]: 48.9 µM
- GI50 [5]: 29 µM
- TGI [5]: 52.9 µM
- CC50 [5]: 76.9 µM
- GI50 at 72 h [6]: 5.5 µM
- LC50 [6]: 56.6 µM
- TGI [6]: 10.5 µM
- GI50 at 72 h [7]: 13.1 µM
- LC50 [7]: 72.4 µM
- TGI [7]: 42.7 µM
- inhibition (INH) [8]: 66.5%
- inhibition (INH) [11]: tde
- inhibition (INH) [9]: 29.6%
- Activity [10]: 20 µg/µL
- Activity [12]: inactive

Compound: CCOC(=O)Nc1ccc([Se]C#N)cc1
- GI50 [1]: 8.9 µM
- TGI [1]: 36.7 µM
- CC50 [1]: 67.8 µM
- GI50 [2]: 9.3 µM
- LC50 [2]: 66.6 µM
- TGI [2]: 38 µM
- GI50 [3]: 9.8 µM
- LC50 [3]: 68.8 µM
- TGI [3]: 39.1 µM
- GI50 [4]: 9.9 µM
- LC50 (concentration causing 50% net cell kill) [4]: 68.4 µM
- TGI [4]: 39.2 µM
- GI50 [5]: 24.9 µM
- TGI [5]: 49.3 µM
- CC50 [5]: 72.7 µM
- GI50 at 72 h [6]: 5.5 µM
- LC50 [6]: 59 µM
- TGI [6]: 18.6 µM
- GI50 at 72 h [7]: 21.7 µM
- LC50 [7]: 72.2 µM
- TGI [7]: 46.9 µM
- inhibition (INH) [8]: 37%
- inhibition (INH) [9]: 26.3%
- Activity [10]: 17.4 µg/µL
- Activity [13]: Active

Compound: COc1ccc(OC(=O)Nc2ccc([Se][Se]c3ccc(NC(=O)Oc4ccc(OC)cc4)cc3)cc2)cc1
- GI50 [1]: 9.7 µM
- TGI [1]: 42.8 µM
- CC50 [1]: 76.8 µM
- GI50 [2]: 13 µM
- LC50 [2]: 79.2 µM
- TGI [2]: 46.1 µM
- GI50 [3]: 5.3 µM
- LC50 [3]: 63.1 µM
- TGI [3]: 25.8 µM
- GI50 [4]: 4.4 µM
- LC50 (concentration causing 50% net cell kill) [4]: 64.6 µM
- TGI [4]: 28.2 µM
- GI50 [5]: 18 µM
- TGI [5]: 46.3 µM
- CC50 [5]: 74.5 µM
- GI50 at 72 h [6]: 3.4 µM
- LC50 [6]: 43.5 µM
- TGI [6]: 8.1 µM
- GI50 at 72 h [7]: 0.6 µM
- LC50 [7]: 62.3 µM
- TGI [7]: 19.9 µM
- inhibition (INH) [8]: > 50%
- inhibition (INH) [9]: > 25%
- Activity [12]: inactive
